Laboratory results as given in ChEMBL document CHEMBL3769317, “Aminothiazoles as Potent and Selective Sirt2 Inhibitors: A Structure-Activity Relationship Study” (J Med Chem, 2016).
Structures can show the parent of a compound that is named as a salt. Each block holds one molecule with its values, some of them ahead of it. The source made the active and inactive calls. No cut-off for these calls is given here. Where a SMILES comes first, the peptide text is derived from it. Bridges are numbered along the chain shown (N, C = ends). The star is where a group is joined. Tfa = O=C(C(F)(F)F)*

How the values were obtained:
[1] = target: T1, NAD-dependent protein deacetylase sirtuin-2 (Homo sapiens, UniProt Q8IXJ6); assay: Inhibition of human SIRT2 using RHKK(Ac)-AMC as substrate preincubated for 10 mins followed by substrate addition by fluorescence assay
T1 sequence (Q8IXJ6 whole entry): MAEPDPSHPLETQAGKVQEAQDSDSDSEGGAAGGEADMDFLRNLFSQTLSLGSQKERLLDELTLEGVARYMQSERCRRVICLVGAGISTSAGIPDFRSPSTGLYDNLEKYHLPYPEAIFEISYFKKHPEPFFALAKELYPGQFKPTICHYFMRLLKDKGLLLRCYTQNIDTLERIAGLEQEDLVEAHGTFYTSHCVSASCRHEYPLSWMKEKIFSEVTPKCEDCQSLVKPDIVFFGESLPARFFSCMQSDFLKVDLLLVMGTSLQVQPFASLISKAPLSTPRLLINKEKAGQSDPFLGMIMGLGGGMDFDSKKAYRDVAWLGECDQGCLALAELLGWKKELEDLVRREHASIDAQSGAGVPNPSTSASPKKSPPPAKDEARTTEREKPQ

[2] = target: T2, NAD-dependent protein deacetylase sirtuin-1 (Homo sapiens, UniProt Q96EB6); assay: Inhibition of human SIRT1 using RHKK(Ac)-AMC as substrate preincubated for 10 mins followed by substrate addition by fluorescence assay
T2 sequence (Q96EB6 whole entry): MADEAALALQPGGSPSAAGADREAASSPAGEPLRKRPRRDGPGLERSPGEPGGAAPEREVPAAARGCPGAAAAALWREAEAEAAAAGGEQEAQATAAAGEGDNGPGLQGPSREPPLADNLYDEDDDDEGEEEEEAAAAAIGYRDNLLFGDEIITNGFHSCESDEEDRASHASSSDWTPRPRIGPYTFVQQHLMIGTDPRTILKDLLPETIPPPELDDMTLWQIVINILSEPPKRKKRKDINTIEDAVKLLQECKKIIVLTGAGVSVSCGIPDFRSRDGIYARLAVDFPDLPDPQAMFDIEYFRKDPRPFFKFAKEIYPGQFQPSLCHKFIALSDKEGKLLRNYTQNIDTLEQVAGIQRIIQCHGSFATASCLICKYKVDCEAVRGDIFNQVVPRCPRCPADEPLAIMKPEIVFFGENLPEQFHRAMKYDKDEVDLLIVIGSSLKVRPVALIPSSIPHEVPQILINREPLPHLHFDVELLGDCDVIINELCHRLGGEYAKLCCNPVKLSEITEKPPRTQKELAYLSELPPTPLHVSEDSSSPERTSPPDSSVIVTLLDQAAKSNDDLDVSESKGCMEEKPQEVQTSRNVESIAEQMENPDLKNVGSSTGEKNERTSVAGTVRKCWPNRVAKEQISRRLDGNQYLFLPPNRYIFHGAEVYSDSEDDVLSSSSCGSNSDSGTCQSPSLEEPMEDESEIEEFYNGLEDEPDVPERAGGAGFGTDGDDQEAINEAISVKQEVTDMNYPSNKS

[3] = target: T2, NAD-dependent protein deacetylase sirtuin-1; assay: Inhibition of human SIRT1 by fluorometric assay
Method in brief: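 Fluorescence-based homogeneous assay with ZMAL (Cbz-Lys(acetyl)-AMC) substrate at 10,5 µM final and NAD+ at 500 µM final, in Tris/NaCl/KCl buffer pH 8.0 with 5% (v/v) DMSO final. Incubated 4 h at 37 °C, then stopped with trypsin/nicotinamide for 20 min at 37 °C. Read at ex 390/em 460 nm against no-inhibitor controls, at least duplicates.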

[4] = target: T1, NAD-dependent protein deacetylase sirtuin-2; assay: Inhibition of human SIRT2
[5] = target: T3, NAD-dependent protein deacetylase sirtuin-2 (Homo sapiens) (UniProt Q8IXJ6); assay: Inhibition of SIRT2 in human HeLa cells assessed as tubulin acetylation at 10 uM after 1 hr by Western blotting method; format: cell-based
T3 sequence (whole entry): T1 sequence (Q8IXJ6 whole entry)
Method in brief: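 HeLa cells grown in high-glucose DMEM with 10% FCS and kanamycin at 37 °C, 5% CO2. 1.5 x 10^4 cells per well were plated overnight, then exposed to compound for 1 h from 10 mM DMSO stocks, with DMSO vehicle controls. Cells were lysed in reducing sample buffer and run on SDS-PAGE/PVDF. Blots were probed for acetyl-α-tubulin Lys40 (6-11B-1) and then GAPDH. Values were normalized to the mean control on the same blot.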

[6] = target: T3, NAD-dependent protein deacetylase sirtuin-2 (Homo sapiens); assay: Inhibition of SIRT2 in human HeLa cells assessed as tubulin hyperacetylation at 10 uM after 1 hr by DAPI staining-based immunofluorescence microscopy relative to control; format: cell-based
Method in brief: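 HeLa cells, 0.5 x 10^4 per 12 mm coverslip, were plated overnight, then exposed for 1 h to 10 µM compound added from 10 mM DMSO stocks, with DMSO vehicle controls. The microtubule network was immunostained for acetylation and nuclei were counterstained with DAPI, followed by immunofluorescence microscopy.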

[7] = target: T1, NAD-dependent protein deacetylase sirtuin-2; assay: Inhibition of N-terminal his6-tagged human SIRT2 (25 to 389 amino acids) using ZMAL as substrate after 4 hrs by fluorescence-based microplate reader method
[8] = target: T4, NAD-dependent protein deacetylase sirtuin-1 (Homo sapiens) (UniProt Q96EB6); assay: Inhibition of GST-tagged human SIRT1 (133 to 747 amino acids) using ZMAL as substrate at 200 uM after 4 hrs by fluorescence-based microplate reader method
T4 sequence (whole entry): T2 sequence (Q96EB6 whole entry)

[9] = target: T2, NAD-dependent protein deacetylase sirtuin-1; assay: Inhibition of GST-tagged human SIRT1 (133 to 747 amino acids) using ZMAL as substrate after 4 hrs by fluorescence-based microplate reader method

Compound: COc1ccc2ccccc2c1Cn1cnc2sc3c(c2c1=O)CCC(NCc1cccnc1)C3 (stereo not given)
IC50 [1]: 1450 nM
IC50 [2]: > 100000 nM

Compound: Cc1cc(C)nc(SCC(=O)Nc2ncc(Cc3cccc4ccccc34)s2)n1
inhibition [8]: < 10%
IC50 [9]: > 50000 nM

Further lines, results first:

IC50 [3]: > 40000 nM
Compound: N#C/C(=C/c1ccc(-c2cc(Cl)ccc2Cl)o1)C(=O)Nc1cccc2ncccc12

IC50 [4]: 1 nM
Compound: CC(C)[C@@H]1NC(=O)[C@H](Cc2c[nH]cn2)NC(=O)[C@H](Cc2ccc(O)cc2)NC(=O)[C@H]([C@@H](C)O)NC(=O)[C@H](Cc2c[nH]cn2)NC(=O)[C@H](Cc2ccc(O)cc2)NC(=O)CSC[C@@H](C(N)=O)NC(=O)[C@H](Cc2ccc(O)cc2)NC(=O)[C@H](Cc2ccc(O)cc2)NC(=O)[C@H](CC(N)=O)NC(=O)[C@H]([C@@H](C)O)NC(=O)[C@H](CCCNC(=N)N)NC(=O)[C@H](CCCNC(=N)N)NC(=O)[C@H](CCCCNC(=O)C(F)(F)F)NC1=O ({CH2CO}-YHTYHVK(Tfa)RRTNYYC-NH2; thioether N-14)

inhibition [5]: Active
inhibition [6]: Active
IC50 [7]: 180 nM
inhibition [8]: 29%
Compound: Cc1cc(C)nc(SCC(=O)Nc2ncc(Cc3cccc4ccc(Cl)cc34)s2)n1
